In general, bioavailability refers to dose-corrected exposure relative to a reference, in per cent. A word on the IC50: it is the concentration that gives 50% inhibition. A lower IC50 goes with inhibition by little substance. As usually defined, the EC50 is the midpoint of the concentration-response curve. A high value points to lower potency in that assay. As usually defined, the fraction unbound is free concentration divided by total concentration. Read a low fraction unbound as little free substance.

Molecules are shown by their SMILES.

Data set [1] is described as follows: Oral bioavailability in rat. As to conditions: in vivo; call rule not given here. Format: ADME, organism-based.
The subject of data set [2] is Hepatocyte. Put plainly: Intrinsic clearance in CD1 mouse hepatocytes at 0.5 uM after 2 hrs by LC-MS/MS analysis. Format: ADME, cell-based. Summed up:
(§1)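 Compound at 0.5 µM incubated with pooled cryopreserved hepatocytes (0.7 million cells/mL) in Williams Medium E at 37°C under CO2/O2. Supernatants analysed by LC-MS/MS. CLi was derived from a first-order rate constant, scaled with 1.2x10^8 cells/g liver (human, rat, mouse) or 2.4x10^8 cells/g liver (dog).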

The test system of data set [3] is Salmonella typhimurium. As to the kind of experiment: Mutagenicity in Salmonella typhimurium by Ames test. Format: toxicity, organism-based. The following applies: salmonella enterica subsp. enterica serovar typhimurium. (In general: The Ames test detects mutagens through reverse mutation in bacteria.)
Data set [4] in a line: Intrinsic clearance in beagle dog hepatocytes at 0.5 uM after 2 hrs by LC-MS/MS analysis. Format: ADME, cell-based, Canis lupus familiaris, Hepatocyte. The gist of the method: as §1
The target in data set [5] is Cytochrome P450 2C9 (Homo sapiens, UniProt P11712). Put plainly: Inhibition of CYP2C9 (unknown origin) coexpressed in Escherichia coli with human NADPH reductase using 7-methoxy-4-trifluoromethylcoumarin-3-acetic acid as substrate after 10 mins by fluorescence assay. Format: ADME. The gist of the method: (§2)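 Recombinant CYP co-expressed in E. coli with human NADPH reductase, incubated with an isoform-specific pro-fluorescent substrate and compound (nine concentrations, 0.1-100 µM) plus a 0.2 mM NADPH regenerating system for 10 min at 37°C. Fluorescent metabolite formation was monitored.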
Sequence of Cytochrome P450 2C9 (P11712 whole entry, canonical isoform): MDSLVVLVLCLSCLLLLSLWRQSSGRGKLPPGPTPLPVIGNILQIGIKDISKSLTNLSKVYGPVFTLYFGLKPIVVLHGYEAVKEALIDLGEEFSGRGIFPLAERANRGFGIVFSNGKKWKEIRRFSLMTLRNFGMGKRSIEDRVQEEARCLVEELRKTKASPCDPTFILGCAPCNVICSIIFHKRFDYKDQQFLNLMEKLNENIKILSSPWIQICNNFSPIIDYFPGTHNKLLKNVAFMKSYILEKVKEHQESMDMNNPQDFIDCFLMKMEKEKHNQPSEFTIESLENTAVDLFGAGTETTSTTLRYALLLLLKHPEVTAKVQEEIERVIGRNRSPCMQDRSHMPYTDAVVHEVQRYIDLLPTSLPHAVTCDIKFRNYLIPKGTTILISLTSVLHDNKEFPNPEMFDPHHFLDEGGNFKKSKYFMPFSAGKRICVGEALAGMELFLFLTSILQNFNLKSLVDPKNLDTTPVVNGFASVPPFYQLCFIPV

Data set [6] concerns the target Cytochrome P450 2C19 (Homo sapiens, UniProt P33261). Put plainly: Inhibition of CYP2C19 (unknown origin) coexpressed in Escherichia coli with human NADPH reductase using 3-butyryl-7-methoxycoumarin as substrate after 10 mins by fluorescence assay. Format: ADME. The gist of the method:
as §2

Data set [7] is described as follows: Activation of CYP1A (unknown origin). Format: ADME. As to conditions: human.
Data set [8] concerns the target T1, Cytochrome P450 3A4 (Homo sapiens, UniProt P08684). As to the kind of experiment: Inhibition of human CYP3A4 coexpressed in Escherichia coli with human NADPH reductase using atorvastatin as substrate at 0.1 to 100 uM by fluorescence assay. In kind it is ADME. The following applies: TDE = time-dependent effect.
The target in data set [9] is T1, Cytochrome P450 3A4. Put plainly: Inhibition of human CYP3A4 by VG metabolism assay. In kind it is ADME.
In data set [10] the target is T2, Sphingosine 1-phosphate receptor 1 (Homo sapiens, UniProt P21453). Put plainly: Agonist activity at human S1P1 receptor expressed in RH7777 cells by [35S]GTP-gammaS accumulation assay. Format: cell-based. Summed up:
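RH7777 S1P1 membranes (1.5 µg/well) precoupled 30 min on ice to WGA SPA beads in 20 mM HEPES, 10 mM MgCl2, 100 mM NaCl, pH 7.4, with 10 µM GDP and 90 µg/mL saponin (final). 0.5 nM [35S]GTPγS final added to compound; plates read immediately by scintillation proximity.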
For orientation: GTPγS resists hydrolysis and so accumulates on activated G proteins.

Data set [11] addresses T2, Sphingosine 1-phosphate receptor 1. Put plainly: Agonist activity at human S1P1 receptor expressed in CHO-K1 EDG1 cells by beta-arrestin recruitment assay. In kind it is cell-based. The gist of the method:
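CHO-K1 cells stably expressing beta-arrestin 2 and S1P1 fused to complementing beta-galactosidase fragments; grown to 80% confluency, harvested enzyme-free, resuspended in HEPES/BSA assay buffer pH 7.4. Cells at 1x10^4/well added to compound in DMSO, 90 min at 37°C/5% CO2, then 15 min at room temperature; chemiluminescent detection mix 60 min at room temperature, luminescence read.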
Background: Recruitment of arrestin is a read-out of receptor activation apart from second messengers.

Data set [12] deals with T1, Cytochrome P450 3A4. As to the kind of experiment: Inhibition of human CYP3A4 coexpressed in Escherichia coli with human NADPH reductase using midazolam as substrate at 0.1 to 100 uM by fluorescence assay. In kind it is ADME. The following applies: TDE = time-dependent effect.
For data set [13], the target named is Cytochrome P450 2D6 (Homo sapiens, UniProt P10635). Put plainly: Inhibition of CYP2D6 (unknown origin) coexpressed in Escherichia coli with human NADPH reductase using 4-methylaminomethyl-7-methoyxycoumarin as substrate after 10 mins by fluorescence assay. In kind it is ADME. The gist of the method: as §2
Sequence of Cytochrome P450 2D6 (P10635 whole entry): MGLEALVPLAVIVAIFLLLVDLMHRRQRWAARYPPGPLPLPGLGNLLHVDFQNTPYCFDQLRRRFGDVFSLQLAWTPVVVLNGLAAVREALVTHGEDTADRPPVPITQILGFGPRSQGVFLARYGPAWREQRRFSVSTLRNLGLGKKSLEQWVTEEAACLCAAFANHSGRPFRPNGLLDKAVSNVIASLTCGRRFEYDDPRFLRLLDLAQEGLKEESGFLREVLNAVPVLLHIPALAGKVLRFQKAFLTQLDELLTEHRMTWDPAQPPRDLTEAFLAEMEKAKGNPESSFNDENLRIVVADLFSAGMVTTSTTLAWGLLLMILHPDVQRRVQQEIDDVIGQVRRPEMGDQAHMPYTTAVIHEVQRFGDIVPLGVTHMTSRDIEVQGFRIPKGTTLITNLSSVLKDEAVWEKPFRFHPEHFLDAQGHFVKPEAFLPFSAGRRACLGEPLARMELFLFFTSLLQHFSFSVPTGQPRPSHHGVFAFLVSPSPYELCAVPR
A short description of data set [14]: Fraction unbound in beagle dog blood after 4 hrs by LC-MS/MS analysis. Format: ADME, tissue-based, Canis lupus familiaris. The gist of the method: (§3)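 Fresh blood (CD rat, CD1 mouse, Beagle dog, single human donor) spiked at 1000 ng/mL and dialysed against PBS by rapid equilibrium dialysis for 4 h at 37°C. Matrix-matched LC-MS/MS; unbound fraction taken from the buffer/blood peak area ratio.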

Data set [15] can be described thus: Fraction unbound in CD1 mouse blood after 4 hrs by LC-MS/MS analysis. In kind it is ADME, tissue-based. Summed up:
as §3

Data set [16] concerns the target T1, Cytochrome P450 3A4. Put plainly: Inhibition of human CYP3A4 coexpressed in Escherichia coli with human NADPH reductase using nifedipine as substrate at 0.1 to 100 uM by fluorescence assay. Format: ADME. The following applies: TDE = time-dependent effect.
Data set [17] has as its system Rattus norvegicus. Put plainly: Lymphopenia activity in oral dosed Lewis rat.
In data set [18] the target is T3, Cytochrome P450 1A2 (Homo sapiens, UniProt P05177).
T3 sequence (P05177 whole entry): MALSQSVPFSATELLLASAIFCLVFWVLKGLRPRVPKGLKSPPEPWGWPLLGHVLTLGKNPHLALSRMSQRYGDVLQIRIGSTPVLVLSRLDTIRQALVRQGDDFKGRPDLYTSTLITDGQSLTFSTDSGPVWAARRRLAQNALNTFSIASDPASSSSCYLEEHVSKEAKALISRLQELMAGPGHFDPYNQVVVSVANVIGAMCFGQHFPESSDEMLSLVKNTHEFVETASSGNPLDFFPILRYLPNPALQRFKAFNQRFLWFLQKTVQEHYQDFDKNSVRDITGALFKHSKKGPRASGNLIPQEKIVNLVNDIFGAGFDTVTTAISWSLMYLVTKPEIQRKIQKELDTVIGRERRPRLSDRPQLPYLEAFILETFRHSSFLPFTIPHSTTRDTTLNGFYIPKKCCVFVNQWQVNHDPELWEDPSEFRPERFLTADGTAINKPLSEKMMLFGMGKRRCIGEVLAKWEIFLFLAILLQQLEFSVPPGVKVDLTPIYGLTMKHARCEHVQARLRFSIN
As to the kind of experiment: Inhibition of CYP1A2 (unknown origin) coexpressed in Escherichia coli with human NADPH reductase using ethoxyresorufin as substrate after 10 mins by fluorescence assay. In kind it is ADME. Summed up: as §2

Data set [19] is described as follows: Passive permeability from apical to basolateral side in MDCK2-MDR1 cells after 90 mins by LC-MS/MS analysis. Format: ADME, cell-based, Canis lupus familiaris, MDCK-II. As to conditions: dog, MDCK-MDR1; read-out: permeability. The gist of the method:
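MDCKII-MDR1 monolayers used 3-4 days after seeding on inserts. Apical FaSSIF at pH 5.5 or 7.4; basolateral DMEM pH 7.4 with 1% HSA. Both sides contained 2 µM GF120918 and were preincubated 30 min. A→B transport measured in triplicate after 90 min at 37°C with shaking.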

The nature of data set [20]: Fraction unbound in human blood after 4 hrs by LC-MS/MS analysis. Format: ADME, tissue-based. The gist of the method: as §3
Data set [21] is described as follows: Fraction unbound in CD rat blood after 4 hrs by LC-MS/MS analysis. Format: ADME, tissue-based. Summed up: as §3
Data set [22] has as its target T1, Cytochrome P450 3A4. As to the kind of experiment: Inhibition of human CYP3A4 by VR metabolism assay. In kind it is ADME.

T1 sequence (P08684 whole entry): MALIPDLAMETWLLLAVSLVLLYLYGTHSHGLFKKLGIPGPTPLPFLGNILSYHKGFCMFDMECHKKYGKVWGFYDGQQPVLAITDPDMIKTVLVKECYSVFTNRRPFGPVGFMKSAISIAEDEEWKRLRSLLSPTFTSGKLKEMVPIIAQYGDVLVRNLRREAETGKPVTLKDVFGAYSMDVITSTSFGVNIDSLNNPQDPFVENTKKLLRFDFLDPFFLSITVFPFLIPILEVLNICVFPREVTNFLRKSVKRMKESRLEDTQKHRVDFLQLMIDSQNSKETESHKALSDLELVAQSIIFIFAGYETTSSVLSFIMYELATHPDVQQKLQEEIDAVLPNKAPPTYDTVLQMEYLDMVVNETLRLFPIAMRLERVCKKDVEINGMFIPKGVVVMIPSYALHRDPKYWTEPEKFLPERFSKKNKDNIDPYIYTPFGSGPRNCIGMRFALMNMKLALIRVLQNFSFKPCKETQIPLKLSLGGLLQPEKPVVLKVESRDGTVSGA
T2 sequence (P21453 whole entry): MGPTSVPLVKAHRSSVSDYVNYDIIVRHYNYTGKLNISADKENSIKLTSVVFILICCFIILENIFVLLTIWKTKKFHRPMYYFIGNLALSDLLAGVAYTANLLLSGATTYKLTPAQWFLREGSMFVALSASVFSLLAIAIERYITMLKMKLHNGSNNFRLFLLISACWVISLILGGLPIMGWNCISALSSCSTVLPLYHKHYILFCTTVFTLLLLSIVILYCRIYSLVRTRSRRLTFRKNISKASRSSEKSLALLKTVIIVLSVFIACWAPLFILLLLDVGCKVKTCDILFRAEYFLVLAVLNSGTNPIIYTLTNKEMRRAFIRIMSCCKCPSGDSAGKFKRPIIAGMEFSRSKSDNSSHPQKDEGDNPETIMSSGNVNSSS
Sequence of Cytochrome P450 2C19 (P33261 whole entry): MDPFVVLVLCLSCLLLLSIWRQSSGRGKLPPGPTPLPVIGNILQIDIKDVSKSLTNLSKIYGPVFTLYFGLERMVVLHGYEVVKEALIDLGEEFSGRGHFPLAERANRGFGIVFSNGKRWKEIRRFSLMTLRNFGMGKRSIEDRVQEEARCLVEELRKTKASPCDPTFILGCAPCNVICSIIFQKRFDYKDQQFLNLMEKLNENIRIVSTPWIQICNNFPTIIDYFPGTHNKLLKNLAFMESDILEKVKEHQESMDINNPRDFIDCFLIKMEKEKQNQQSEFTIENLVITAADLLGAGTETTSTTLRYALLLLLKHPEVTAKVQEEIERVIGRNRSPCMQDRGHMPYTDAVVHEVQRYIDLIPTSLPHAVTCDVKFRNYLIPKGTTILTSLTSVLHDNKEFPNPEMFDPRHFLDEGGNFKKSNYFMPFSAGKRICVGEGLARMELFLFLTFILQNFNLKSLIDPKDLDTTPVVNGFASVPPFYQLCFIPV

Turning to `Cc1c2c(nn1-c1nnc(-c3ccc(OC(C)C)c(Cl)c3)s1)CCN(CCC(=O)O)C2`, in [1], the bioavailability is 52%. For the same compound, the CLH in data set [2] is below 0.85 mL/min/g; in data set [4], 6 mL/min/g. Moreover, the results for the Activity result in data set [3] and in data set [7] were “Non-toxic” and “Not Active”, respectively. The IC50 in data set [5] was above 50 µM; in [6] it was above 50 µM; in data set [9], above 50 µM; in data set [13] it was above 50 µM; in data set [17], 0.006 µM; in data set [18], above 50 µM. The same compound came in with an IC50 in [22] above 50 µM. In addition, the “inhibition (INH)” value in data set [8], in data set [12] and in data set [16] was “tde” throughout. Also, the EC50 in [10] was 0.00631 µM; in data set [11] it was 0.00158 µM. In addition, the fraction unbound at 4 h amounted to 0.011 in [14], 0.011 in data set [15], 0.008 in [20] and 0.014 in data set [21]. The Papp A→B at 1.5 h in data set [19] was 14.7 ×10⁻⁶ cm/s.
